Measured values from ChEMBL document CHEMBL1125009, “Variation in the aromatic ring of cromakalim: antihypertensive activity of pyranopyridines and 6-alkyl-2H-1-benzopyrans” (1990).

Columns and labels:
Format in all cases: functional, Artery
Rattus norvegicus [1] = test: The maximum fall in systolic blood pressure was determined at a dose of 10 mg/kg after oral administration in rats
Method in brief: (§1)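 Conscious spontaneously hypertensive rats (Japanese Okamoto strain, 14–24 weeks old), used only if systolic pressure was >180 mmHg, six per dose level. Dosed by oral needle into the esophagus as a solution or suspension in 1% w/v methylcellulose. Systolic pressure was read by tail-cuff, each reading the mean of at least six recordings, before dosing and at intervals from 1 to 6 h. The maximum fall was taken.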

Rattus norvegicus [2] = test: The maximum fall in systolic blood pressure was determined at a dose of 3.0 mg/kg after oral administration in rats; method in brief: as §1
Rattus norvegicus [3] = test: The maximum fall in systolic blood pressure was determined at a dose of 0.3 mg/kg after oral administration in rats; method in brief: as §1
Rattus norvegicus [4] = test: The maximum fall in systolic blood pressure was determined at a dose of 1 mg/kg after oral administration in rats; method in brief: as §1
Rattus norvegicus [5] = test: The maximum fall in systolic blood pressure was determined at a dose of 1.0 mg/kg after oral administration in rats; method in brief: as §1
Rattus norvegicus [6] = test: The maximum fall in systolic blood pressure was determined at a dose of 0.1 mg/kg after oral administration in rats; method in brief: as §1
Rattus norvegicus [7] = test: The maximum fall in systolic blood pressure was determined at a dose of 3 mg/kg after oral administration in rats; method in brief: as §1
Rattus norvegicus [8] = test: The maximum fall in systolic blood pressure was determined at a dose of 10.0 mg/kg after oral administration in rats; method in brief: as §1

SMILES | Max fall in blood pressure (Rattus norvegicus [3]) | Max fall in blood pressure (Rattus norvegicus [5]) | Max fall in blood pressure (Rattus norvegicus [7]) | other results
CC1(C)Oc2ncccc2[C@@H](N2CCCC2=O)[C@@H]1O | – | – | – | Max fall in blood pressure (Rattus norvegicus [1]): 5%
CC(=O)NC1c2cc(C)ccc2OC(C)(C)[C@H]1O (some centres not stated) | 9% | – | – | Max fall in blood pressure (Rattus norvegicus [2]): 20%
CC1(C)Oc2cnccc2[C@@H](N2CCCC2=O)[C@@H]1O | – | – | – | Max fall in blood pressure (Rattus norvegicus [1]): 41%; Max fall in blood pressure (Rattus norvegicus [4]): 7%
CC(=O)N[C@@H]1c2cnccc2OC(C)(C)[C@H]1O | 14% | 43% | – | –
CCc1ccc2c(c1)C(N1CCCC1=O)[C@H](O)C(C)(C)O2 (some centres not stated) | 11% | 54% | – | –
CC(C)c1ccc2c(c1)C(N1CCCC1=O)[C@H](O)C(C)(C)O2 (some centres not stated) | 17% | 36% | – | Max fall in blood pressure (Rattus norvegicus [2]): 60%
CC(C)(C)c1ccc2c(c1)C(N1CCCC1=O)[C@H](O)C(C)(C)O2 (some centres not stated) | 9% | 39% | – | Max fall in blood pressure (Rattus norvegicus [2]): 49%
CC1(C)Oc2ccncc2[C@@H](N2CCCCC2=O)[C@@H]1O | 55% | 56% | – | Max fall in blood pressure (Rattus norvegicus [6]): 24%
CC1(C)C=C(N2CCCCC2=O)c2cnccc2O1 | – | – | 37% | Max fall in blood pressure (Rattus norvegicus [4]): 14%
CC1(C)Oc2ccc(C(F)(F)F)cc2C(N2CCCC2=O)[C@@H]1O (some centres not stated) | 26% | – | – | Max fall in blood pressure (Rattus norvegicus [6]): 17%
CC1(C)Oc2ccncc2[C@@H](N2CCCC2=O)[C@@H]1O | – | – | 41% | Max fall in blood pressure (Rattus norvegicus [4]): 39%
CC1(C)Oc2ccc(-c3ccccc3)cc2C(N2CCCC2=O)[C@@H]1O (some centres not stated) | – | – | 14% | Max fall in blood pressure (Rattus norvegicus [8]): 20%
Cc1ccc2c(c1)C(N1CCCC1=O)[C@H](O)C(C)(C)O2 (some centres not stated) | – | – | 12% | Max fall in blood pressure (Rattus norvegicus [1]): 49%
CC1(C)Oc2ccc(C3CCCC3)cc2C(N2CCCC2=O)[C@@H]1O (some centres not stated) | – | 24% | – | Max fall in blood pressure (Rattus norvegicus [8]): 66%
CC1(C)Oc2cccnc2[C@@H](N2CCCC2=O)[C@@H]1O | – | – | – | Max fall in blood pressure (Rattus norvegicus [1]): 15%
Cc1ccc2c(c1)C(N1CCCCC1=O)[C@H](O)C(C)(C)O2 (some centres not stated) | 16% | 33% | 56% | –
CCCc1ccc2c(c1)C(N1CCCC1=O)[C@H](O)C(C)(C)O2 (some centres not stated) | – | – | 42% | Max fall in blood pressure (Rattus norvegicus [4]): 17%
CC1(C)Oc2cc[n+]([O-])cc2[C@@H](N2CCCCC2=O)[C@@H]1O | 39% | 68% | – | –
CC1(C)Oc2ccccc2C(N2CCCC2=O)[C@@H]1O (some centres not stated) | – | – | – | Max fall in blood pressure (Rattus norvegicus [1]): 49%
CC1(C)Oc2ccc(C#N)cc2C(N2CCCC2=O)C1O (configuration not stated) [CROMAKALIM] | 39% | 47% | – | Max fall in blood pressure (Rattus norvegicus [6]): 13%
